Test results: ChEMBL document CHEMBL3576859, “Novel benzamide-based histamine h3 receptor antagonists: the identification of two candidates for clinical development” (ACS Med Chem Lett, 2015)
Blank lines part the entries; values can stand above or below the compound they belong to. Active and inactive are the calls of the source. The rule behind the calls is not given here.

Key:
[1] = target: Histamine H3 receptor (Homo sapiens, UniProt Q9Y5N1); assay: Displacement of N-[3H]methylhistamine from human histamine H3 receptor expressed in human SK-N-MC cells after 45 mins; format: cell-based
Histamine H3 receptor, sequence (Q9Y5N1 whole entry): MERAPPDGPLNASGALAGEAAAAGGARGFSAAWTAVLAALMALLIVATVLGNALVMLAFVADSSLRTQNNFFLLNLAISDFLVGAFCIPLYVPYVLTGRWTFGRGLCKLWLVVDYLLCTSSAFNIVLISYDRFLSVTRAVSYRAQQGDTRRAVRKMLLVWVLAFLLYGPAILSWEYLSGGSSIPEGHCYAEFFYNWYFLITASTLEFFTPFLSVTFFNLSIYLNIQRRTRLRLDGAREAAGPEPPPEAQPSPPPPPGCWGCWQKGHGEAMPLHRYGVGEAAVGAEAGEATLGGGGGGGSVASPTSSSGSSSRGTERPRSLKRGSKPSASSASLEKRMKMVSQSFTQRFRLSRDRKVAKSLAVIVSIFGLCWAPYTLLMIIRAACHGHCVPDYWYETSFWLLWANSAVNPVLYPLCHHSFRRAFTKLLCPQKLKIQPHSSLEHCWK

[2] = Metabolic stability in Sprague-Dawley rat liver microsomes assessed as compound remaining at 1 uM after 15 mins; format: ADME; details: read-out: Stability
In short: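 Rat liver microsomes incubated with compound for 15 min. Stability expressed as percent of parent remaining.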

[3] = Metabolic stability in human liver microsomes assessed as compound remaining at 1 uM after 15 mins; format: ADME; details: read-out: Stability
In short: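 Compound incubated with human liver microsomes for 15 min. Read-out is percent parent remaining.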

[4] = Clearance in Sprague-Dawley rat; format: ADME, organism-based; details: in vivo
[5] = Volume of distribution at steady state in Sprague-Dawley rat; format: ADME, organism-based; details: in vivo, read-out: Vdss
[6] = Half life in Sprague-Dawley rat at 1 mg/kg, iv; format: ADME, organism-based; details: in vivo
[7] = Oral bioavailability in Sprague-Dawley rat at 10 mg/kg; format: ADME, organism-based; details: in vivo
[8] = Drug uptake in Sprague-Dawley rat brain at 3 mg/kg, po measured at 1 hr; format: ADME, organism-based; details: read-out: Drug uptake
In short: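 Rats dosed orally at 3 mg/kg. Brain drug concentration (μM) measured at 1 h post-dose.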

[9] = system: Rattus norvegicus; assay: Ex vivo histamine H3 receptor occupancy in Sprague-Dawley rat striatum at 3 mg/kg, po measured at 1 hr by autoradiographic analysis; format: functional
In short: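 After a 3 mg/kg oral dose in rats, ex vivo H3 receptor occupancy was determined by autoradiography at 1 h. Values are mean ± SD.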

[10] = target: Voltage-gated inwardly rectifying potassium channel KCNH2 (Homo sapiens, UniProt Q12809); assay: Displacement of [3H]-astemizole from human ERG expressed in HEK293 cells after 60 mins by scintillation counting analysis; format: cell-based
Voltage-gated inwardly rectifying potassium channel KCNH2, sequence (Q12809 whole entry): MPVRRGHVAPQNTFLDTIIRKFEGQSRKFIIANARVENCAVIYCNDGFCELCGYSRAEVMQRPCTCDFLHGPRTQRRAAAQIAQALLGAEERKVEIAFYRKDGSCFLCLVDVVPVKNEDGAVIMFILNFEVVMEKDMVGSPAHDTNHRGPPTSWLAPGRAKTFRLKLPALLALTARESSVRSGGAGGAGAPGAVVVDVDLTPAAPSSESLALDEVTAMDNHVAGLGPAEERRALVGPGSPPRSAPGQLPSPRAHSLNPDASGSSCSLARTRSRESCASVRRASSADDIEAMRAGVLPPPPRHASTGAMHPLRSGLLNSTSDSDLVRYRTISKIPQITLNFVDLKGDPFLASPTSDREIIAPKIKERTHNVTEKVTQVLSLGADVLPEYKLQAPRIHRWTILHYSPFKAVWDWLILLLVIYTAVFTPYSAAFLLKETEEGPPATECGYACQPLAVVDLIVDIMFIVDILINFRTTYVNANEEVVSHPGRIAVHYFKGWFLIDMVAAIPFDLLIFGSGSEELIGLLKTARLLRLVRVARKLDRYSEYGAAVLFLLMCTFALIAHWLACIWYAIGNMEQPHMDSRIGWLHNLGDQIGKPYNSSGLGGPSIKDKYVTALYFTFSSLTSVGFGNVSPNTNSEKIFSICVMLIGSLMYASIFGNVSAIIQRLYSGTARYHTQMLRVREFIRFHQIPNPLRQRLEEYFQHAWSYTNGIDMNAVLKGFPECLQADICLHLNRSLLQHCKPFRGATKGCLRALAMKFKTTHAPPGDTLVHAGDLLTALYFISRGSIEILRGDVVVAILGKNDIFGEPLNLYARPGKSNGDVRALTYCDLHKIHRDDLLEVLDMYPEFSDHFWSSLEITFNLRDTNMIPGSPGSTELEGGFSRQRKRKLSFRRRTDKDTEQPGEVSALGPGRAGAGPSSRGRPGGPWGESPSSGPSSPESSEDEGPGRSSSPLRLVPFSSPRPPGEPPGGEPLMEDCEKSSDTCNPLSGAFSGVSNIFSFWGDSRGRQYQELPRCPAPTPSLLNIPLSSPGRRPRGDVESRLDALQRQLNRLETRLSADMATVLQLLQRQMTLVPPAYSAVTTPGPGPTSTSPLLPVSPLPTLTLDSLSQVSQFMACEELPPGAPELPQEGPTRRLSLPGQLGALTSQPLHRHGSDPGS

[11] = Apparent permeability across apical to basolateral side in human Caco2 cells at 10 uM after 60 mins by LC/MS/MS analysis; format: ADME, cell-based; details: Caco-2
In short: (§1)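 Caco-2 monolayer permeability measured in both directions, apical-to-basolateral and basolateral-to-apical. Reported as P_app (×10−⁶ cm/s), given as A−B/B−A pairs.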

[12] = Apparent permeability across basolateral to apical side in human Caco2 cells at 10 uM […] by LC/MS/MS analysis; format: ADME, cell-based; details: Caco-2; in short: as §1
[13] = Plasma protein binding in human; format: ADME, cell-free; details: read-out: PPB (converted)
[14] = target: T1, Cytochrome P450 1A2 (Homo sapiens, UniProt P05177); assay: Inhibition of CYP1A2 (unknown origin); format: ADME
T1 sequence (P05177 whole entry): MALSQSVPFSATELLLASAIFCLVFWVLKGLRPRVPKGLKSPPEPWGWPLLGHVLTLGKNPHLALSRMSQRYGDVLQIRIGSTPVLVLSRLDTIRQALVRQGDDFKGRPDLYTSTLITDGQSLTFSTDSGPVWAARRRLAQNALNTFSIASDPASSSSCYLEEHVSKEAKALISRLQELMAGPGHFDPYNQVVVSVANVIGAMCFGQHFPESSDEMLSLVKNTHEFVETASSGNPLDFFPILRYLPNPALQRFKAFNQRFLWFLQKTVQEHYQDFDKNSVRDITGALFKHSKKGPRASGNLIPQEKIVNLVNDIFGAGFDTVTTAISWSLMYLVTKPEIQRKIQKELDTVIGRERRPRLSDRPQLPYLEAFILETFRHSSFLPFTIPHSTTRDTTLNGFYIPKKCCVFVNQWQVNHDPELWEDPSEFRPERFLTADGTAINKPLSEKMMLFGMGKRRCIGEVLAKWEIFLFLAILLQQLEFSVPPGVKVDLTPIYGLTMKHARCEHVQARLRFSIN
In short: (§2)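 CYP1A2, 2C9, 2C19, 2D6 and 3A4 inhibition measured and reported as IC₅₀ (μM).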

[15] = target: Cytochrome P450 2C9 (Homo sapiens, UniProt P11712); assay: Inhibition of CYP2C9 (unknown origin); format: ADME; in short: as §2
Cytochrome P450 2C9, sequence (P11712 whole entry): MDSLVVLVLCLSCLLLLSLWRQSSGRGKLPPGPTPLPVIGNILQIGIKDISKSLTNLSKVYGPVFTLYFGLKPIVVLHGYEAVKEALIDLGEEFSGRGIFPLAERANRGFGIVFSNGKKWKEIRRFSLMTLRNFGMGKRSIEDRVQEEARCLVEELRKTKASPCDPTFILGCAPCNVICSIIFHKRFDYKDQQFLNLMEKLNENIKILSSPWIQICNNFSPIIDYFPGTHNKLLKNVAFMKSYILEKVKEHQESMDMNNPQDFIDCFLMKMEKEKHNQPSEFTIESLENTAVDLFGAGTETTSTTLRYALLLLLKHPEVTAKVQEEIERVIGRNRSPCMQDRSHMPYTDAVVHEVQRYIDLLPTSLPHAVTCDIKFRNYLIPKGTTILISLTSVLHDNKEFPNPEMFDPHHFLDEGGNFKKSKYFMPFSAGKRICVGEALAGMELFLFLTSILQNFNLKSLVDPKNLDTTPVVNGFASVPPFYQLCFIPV

[16] = target: Cytochrome P450 2C19 (Homo sapiens, UniProt P33261); assay: Inhibition of CYP2C19 (unknown origin); format: ADME; in short: as §2
Cytochrome P450 2C19, sequence (P33261 whole entry): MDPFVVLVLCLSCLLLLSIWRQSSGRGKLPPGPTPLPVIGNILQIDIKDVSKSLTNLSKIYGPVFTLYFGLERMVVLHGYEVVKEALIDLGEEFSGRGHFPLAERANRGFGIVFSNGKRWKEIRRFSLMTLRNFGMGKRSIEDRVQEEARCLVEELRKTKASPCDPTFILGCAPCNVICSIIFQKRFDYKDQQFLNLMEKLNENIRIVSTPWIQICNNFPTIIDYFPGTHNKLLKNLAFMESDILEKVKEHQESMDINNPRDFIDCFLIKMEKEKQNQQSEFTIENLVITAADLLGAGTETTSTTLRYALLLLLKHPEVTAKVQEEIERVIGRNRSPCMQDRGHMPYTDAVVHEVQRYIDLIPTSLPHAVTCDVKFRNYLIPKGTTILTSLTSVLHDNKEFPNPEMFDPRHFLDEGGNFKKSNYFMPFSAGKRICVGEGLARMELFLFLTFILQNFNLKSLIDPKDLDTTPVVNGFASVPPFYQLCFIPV

[17] = target: Cytochrome P450 2D6 (Homo sapiens, UniProt P10635); assay: Inhibition of CYP2D6 (unknown origin); format: ADME; in short: as §2
Cytochrome P450 2D6, sequence (P10635 whole entry): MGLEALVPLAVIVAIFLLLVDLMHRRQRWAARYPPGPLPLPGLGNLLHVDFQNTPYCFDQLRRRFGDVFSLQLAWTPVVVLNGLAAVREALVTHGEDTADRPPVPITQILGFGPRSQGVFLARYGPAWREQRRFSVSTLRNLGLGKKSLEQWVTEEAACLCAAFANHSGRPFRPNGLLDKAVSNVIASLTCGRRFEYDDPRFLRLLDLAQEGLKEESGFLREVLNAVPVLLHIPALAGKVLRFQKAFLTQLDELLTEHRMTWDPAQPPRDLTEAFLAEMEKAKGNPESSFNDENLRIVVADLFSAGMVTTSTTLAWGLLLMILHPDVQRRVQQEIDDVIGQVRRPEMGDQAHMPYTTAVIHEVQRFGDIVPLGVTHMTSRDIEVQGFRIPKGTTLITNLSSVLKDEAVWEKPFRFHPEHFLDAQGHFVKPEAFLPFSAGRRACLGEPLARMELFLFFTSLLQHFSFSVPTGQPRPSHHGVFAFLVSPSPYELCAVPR

[18] = target: Cytochrome P450 3A4 (Homo sapiens, UniProt P08684); assay: Inhibition of CYP3A4 (unknown origin); format: ADME; in short: as §2
Cytochrome P450 3A4, sequence (P08684 whole entry): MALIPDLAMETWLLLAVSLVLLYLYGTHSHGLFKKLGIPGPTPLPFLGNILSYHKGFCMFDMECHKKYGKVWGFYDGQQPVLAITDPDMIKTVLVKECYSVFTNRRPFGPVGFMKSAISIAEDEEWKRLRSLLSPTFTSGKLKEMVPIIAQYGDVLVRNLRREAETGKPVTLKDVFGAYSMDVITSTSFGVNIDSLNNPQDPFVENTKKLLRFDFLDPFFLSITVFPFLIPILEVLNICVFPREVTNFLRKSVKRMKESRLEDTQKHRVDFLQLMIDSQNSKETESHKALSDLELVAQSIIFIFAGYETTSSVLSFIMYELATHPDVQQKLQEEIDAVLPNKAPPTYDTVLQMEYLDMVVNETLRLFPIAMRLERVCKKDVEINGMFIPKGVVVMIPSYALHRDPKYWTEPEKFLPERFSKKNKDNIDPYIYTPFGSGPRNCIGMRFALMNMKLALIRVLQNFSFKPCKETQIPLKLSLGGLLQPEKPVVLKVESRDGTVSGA

[19] = system: Rattus norvegicus; assay: Wake-promoting activity in Sprague-Dawley rat assessed as increase in time spent awake at 10 mg/kg, sc administered during light sleep phase measured over first 6 hrs post-treatment; format: functional
In short: (§3)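 Rats treated during the light sleep phase. Time awake, NREM and REM sleep duration scored over the first 6 h post-treatment.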

[20] = system: Rattus norvegicus; assay: Wake-promoting activity in Sprague-Dawley rat assessed as decrease in non-rapid eye movement sleep duration at 10 mg/kg, sc administered during light sleep phase measured over first 6 hrs post-treatment; format: functional, organism-based; in short: as §3
[21] = system: Rattus norvegicus; assay: Toxicity in Sprague-Dawley rat assessed as effect on rapid eye movement sleep at 10 mg/kg, sc administered during light sleep phase measured over first 6 hrs post-treatment; format: organism-based; details: in vivo
[22] = system: Rattus norvegicus; assay: Toxicity in Sprague-Dawley rat assessed as increase in locomotor activity at 10 mg/kg, sc; format: organism-based; details: in vivo
[23] = system: Rattus norvegicus; assay: Toxicity in rat assessed as induction of mild and sporadic salivation at 250 mg/kg, po administered up to 28 days; format: organism-based; details: in vivo, 672 h
In short: (§4)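 Rats dosed orally at up to 250 mg/kg daily for up to 28 days. Monitored for clinical signs (salivation, activity), body weight, food consumption and clinical pathology; NOAEL derived.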

[24] = system: Rattus norvegicus; assay: Toxicity in rat assessed as decrease in locomotor activity at 250 mg/kg, po administered up to 28 days; format: organism-based; details: in vivo, 672 h; in short: as §4
[25] = system: Rattus norvegicus; assay: Toxicity in rat assessed as decrease in body weight at 250 mg/kg, po administered up to 28 days; format: organism-based; details: in vivo, 672 h; in short: as §4
[26] = system: Rattus norvegicus; assay: Toxicity in rat assessed as clinical pathology alteration at 250 mg/kg, po administered up to 28 days; format: organism-based; details: in vivo, 672 h; in short: as §4
[27] = Toxicity in po dosed rat administered up to 28 days; format: organism-based; details: in vivo; in short: as §4
[28] = system: Rattus norvegicus; assay: Toxicity in rat assessed as decrease in food consumption at 250 mg/kg, po administered up to 28 days; format: organism-based; details: in vivo, 672 h; in short: as §4
[29] = organism: Mus musculus; assay: Toxicity in mouse; format: organism-based; details: in vivo
[30] = system: Canis familiaris; assay: Toxicity in dog at 10 to 75 mg/kg/day administered for 5 days; format: organism-based, Canis lupus familiaris; details: in vivo, 120 h
[31] = Elimination half life in human at 2 mg; format: ADME, organism-based; details: in vivo, read-out: beta t1/2 (converted)
In short: (§5)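 Mean elimination half-life determined in human dose groups receiving 2 mg and 5 mg.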

[32] = Elimination half life in human at 5 mg; format: ADME, organism-based; details: in vivo, read-out: beta t1/2 (converted); in short: as §5
[33] = organism: Homo sapiens; assay: Toxicity in human assessed as insomnia; format: organism-based; details: in vivo
[34] = target: Voltage-gated L-type calcium channel (Rattus norvegicus, UniProt P22002+Q02485+P27732); assay: Binding affinity to rat L-type calcium channel at 1 uM

Ki [1]: 0.0015 µM
remaining at 0.25 h, 1 µM [2]: 50%
remaining at 0.25 h, 1 µM [3]: 84.8%
clearance [4]: 44.2 mL/min/kg
Vd [5]: 29.2 L/kg
half-life [6]: 7.6 h
bioavailability [7]: 17%
concentration at 1 h [8]: 1820 nM
SMILES: CC(C)N1CCN(C(=O)c2ccc(CN3CCC(F)CC3)cc2)CC1
Occ [9]: 92%

remaining at 0.25 h, 1 µM [2]: 26.8%
remaining at 0.25 h, 1 µM [3]: 83.6%
clearance [4]: 41.4 mL/min/kg
Vd [5]: 3.9 L/kg
half-life [6]: 1.1 h
bioavailability [7]: 14%
concentration at 1 h [8]: 540 nM
SMILES: O=C(c1ccc(CN2CCC(F)CC2)cc1)N1CCN(C2CC2)CC1
IC50 [10]: > 10 µM
Occ [9]: 25%

Ki [1]: 0.0025 µM
remaining at 0.25 h, 1 µM [3]: 65%
Papp A→B at 1 h, 10 µM [11]: 22.4 ×10⁻⁶ cm/s
Papp B→A at 10 µM [12]: 20.9 ×10⁻⁶ cm/s
clearance [4]: 12.8 mL/min/kg
Vd [5]: 3.6 L/kg
half-life [6]: 3.2 h
bioavailability [7]: 62%
concentration at 1 h [8]: 5370 nM
fraction unbound [13]: 0.876
IC50 [14]: > 40 µM
IC50 [15]: > 40 µM
IC50 [16]: > 40 µM
IC50 [17]: > 40 µM
IC50 [18]: > 40 µM
half-life [31]: 49.1 h
half-life [32]: 56.1 h
Activity [34]: Not Active
SMILES: CC(C)N1CCN(C(=O)c2ccc(CN3CCOCC3)cc2)CC1.O=C(O)/C=C\C(=O)O
IC50 [10]: > 10 µM
Occ [9]: 86%
Time [19]: 1 h
Activity [20]: Active
Activity [21]: Non-toxic
Activity [22]: Non-toxic
Activity [23]: Toxic
Activity [24]: Toxic
Activity [25]: Toxic
Activity [26]: Toxic
NOAEL at 672 h [27]: 25 mg/kg/day
Activity [28]: Toxic
Activity [29]: Non-toxic
Activity [30]: Non-toxic
Activity [33]: Toxic
